Measured values as given in ChEMBL document CHEMBL4308850, “Design of a True Bivalent Ligand with Picomolar Binding Affinity for a G Protein-Coupled Receptor Homodimer” (J Med Chem, 2018).
Activity calls are given as the source filed them. No cut-off for these calls is given here.

Experiments:
D(2) dopamine receptor [1] = target: T1, D(2) dopamine receptor (Homo sapiens, UniProt P14416); assay: Displacement of [3H]-YM-09151-2 from dopamine D2 receptor (unknown origin) in sheep brain striatum membranes preincubated with TAT-TM6 A2AR peptide for 1 h before addition of compound and radioligand and measured after 2 hrs by scintillation counting; format: cell membranes
Summary of the method: (§1)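 Sheep striatal membranes (50 mM Tris-HCl pH 7.4, protease inhibitors; 0.2 mg protein/mL) incubated 2 h at room temperature in Tris-HCl with 10 mM MgCl2, 0.8 nM free [3H]YM-09151-2 and rising ligand concentrations; nonspecific binding with 30 μM dopamine. Filtration on PEI-soaked GF/C, scintillation counting; fitted to two-state dimer model. Lines 5 and 6: membranes preincubated 1 h with the named TAT-TM6 peptide first.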

D(2) dopamine receptor [2] = target: T1, D(2) dopamine receptor; assay: Binding affinity to human dopamine D2 receptor transfected in HEK293 cells co-expressing nYFP (1 to 155 residues) and cYFP (156 to 238 residues) at 100 nM after 10 mins by fluorescence complementation assay; format: cell-based
Summary of the method: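 HEK-293T cells transiently co-transfected (lipofectamine) with D2R-nYFP and D2R-cYFP; after 48 h, cells in HBSS with 0.1% glucose (20 μg protein, 50,000 cells/well) treated with 100 nM ligand or HBSS for 10 min. Fluorescence read at 530 nm emission, 400 nm excitation; background from cells lacking fusion proteins subtracted.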

D(2) dopamine receptor [3] = target: T1, D(2) dopamine receptor; assay: Displacement of [3H]-YM-09151-2 from dopamine D2 receptor (unknown origin) in sheep brain striatum membranes after 2 hrs by scintillation counting; format: cell membranes; settings: Ovis aries (sheep); summary of the method: as §1
D(2) dopamine receptor [4] = target: T1, D(2) dopamine receptor; assay: Antagonist activity at human dopamine D2 receptor expressed in CHO cells co-expressing A2A receptor assessed as reduction in sumanirole-induced response after 90 mins by DMR analysis; format: cell-based
Summary of the method: (§2)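 CHO cells stably co-expressing human A2AR and D2R, seeded 7,000/well 24 h before assay (70–80% confluent). Washed into assay buffer (medium, 20 mM HEPES pH 7.15, 0.1% DMSO, 0.1% BSA), equilibrated 2 h at 24°C; 10 min baseline, antagonist added and read 30 min, then sumanirole (100 nM solution) added and DMR wavelength shift (pm) recorded ≥90 min; expressed as % maximal sumanirole effect.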

D(2) dopamine receptor [5] = target: T1, D(2) dopamine receptor; assay: Displacement of [3H]-YM-09151-2 from dopamine D2 receptor (unknown origin) in sheep brain striatum membranes preincubated with TAT-TM6 D2R peptide for 1 h before addition of compound and radioligand and measured after 2 hrs by scintillation counting; format: cell membranes; summary of the method: as §1
D(2) dopamine receptor [6] = target: T1, D(2) dopamine receptor; settings: CHO, 1 uM
D(2) dopamine receptor [7] = target: T1, D(2) dopamine receptor; assay: Antagonist activity at human dopamine D2 receptor expressed in CHO cells co-expressing A2A receptor assessed as reduction in sumanirole-induced response at 0.5 uM after 90 mins by DMR analysis; format: cell-based; summary of the method: as §2

T1 sequence (P14416 whole entry): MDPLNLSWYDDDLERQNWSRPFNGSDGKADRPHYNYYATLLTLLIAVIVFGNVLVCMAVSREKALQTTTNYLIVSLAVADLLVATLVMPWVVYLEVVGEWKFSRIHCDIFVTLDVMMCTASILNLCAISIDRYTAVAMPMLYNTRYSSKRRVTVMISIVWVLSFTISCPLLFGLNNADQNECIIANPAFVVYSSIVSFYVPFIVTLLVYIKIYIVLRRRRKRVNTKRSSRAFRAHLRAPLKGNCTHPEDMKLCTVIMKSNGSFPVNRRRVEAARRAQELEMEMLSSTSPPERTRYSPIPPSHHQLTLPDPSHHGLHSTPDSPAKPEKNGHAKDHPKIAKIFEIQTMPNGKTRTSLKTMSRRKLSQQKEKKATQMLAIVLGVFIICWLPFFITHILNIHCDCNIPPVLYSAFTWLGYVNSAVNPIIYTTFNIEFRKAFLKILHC

Compound	K (D(2) dopamine receptor [1])	Activity (D(2) dopamine receptor [2])	K (D(2) dopamine receptor [3])	IC50 (D(2) dopamine receptor [4])	K (D(2) dopamine receptor [5])	inhibition (D(2) dopamine receptor [6])	inhibition (D(2) dopamine receptor [7])
COC(=O)CN(CC(=O)NCCOCCOCCNC(C)=O)CC(=O)NCCOCCOCCNC(=O)CCC(=O)Nc1ccc(CCN2CN(c3ccccc3)C3(CCN(CCCC(=O)c4ccc(F)cc4)CC3)C2=O)cc1	0.8 nM	inactive	0.77 nM	280 nM	0.8 nM	–	–
COC(=O)CN(CC(=O)NCCCOCCOCCOCCCNC(C)=O)CC(=O)NCCCOCCOCCOCCCNC(=O)CCC(=O)Nc1ccc(CCN2CN(c3ccccc3)C3(CCN(CCCC(=O)c4ccc(F)cc4)CC3)C2=O)cc1	–	–	1.5 nM	–	–	–	–
O=C(CCCN1CCC2(CC1)C(=O)NCN2c1ccccc1)c1ccc(F)cc1	–	–	–	–	–	Active	–
COC(=O)CN(CC(=O)NCCOCCOCCNC(=O)CCC(=O)Nc1ccc(CCN2CN(c3ccccc3)C3(CCN(CCCC(=O)c4ccc(F)cc4)CC3)C2=O)cc1)CC(=O)NCCOCCOCCNC(=O)CCC(=O)Nc1ccc(CCN2CN(c3ccccc3)C3(CCN(CCCC(=O)c4ccc(F)cc4)CC3)C2=O)cc1	0.05 nM	inactive	0.021 nM	15 nM	1.1 nM	–	Active
O=C(O)CCC(=O)Nc1ccc(CCN2CN(c3ccccc3)C3(CCN(CCCC(=O)c4ccc(F)cc4)CC3)C2=O)cc1	–	–	0.7 nM	–	–	–	–
COC(=O)CN(CC(=O)NCCCOCCOCCOCCCNC(=O)CCC(=O)Nc1ccc(CCN2CN(c3ccccc3)C3(CCN(CCCC(=O)c4ccc(F)cc4)CC3)C2=O)cc1)CC(=O)NCCCOCCOCCOCCCNC(=O)CCC(=O)Nc1ccc(CCN2CN(c3ccccc3)C3(CCN(CCCC(=O)c4ccc(F)cc4)CC3)C2=O)cc1	–	–	0.07 nM	–	–	–	Active
